Assay results of several laboratories.
Each line is one published result; the experiments were not run side by side. Values after ≈ are worked out from the molar mass of the structure shown.

`CCCCNc1ccnc(Nc2cccc(-c3cccnc3)c2)n1` gave an EC50 of greater than 17 µM (BJ; cell growth or viability, ATP luminescence; 72 h).
For `CC1(C)S[C@@H]2[C@H](NC(=O)[C@H](N)c3ccccc3)C(=O)N2[C@H]1C(=O)O`, the MIC was 2 µg/mL (≈ 5.72 µM) (Salmonella enterica; microbial growth; F98, TYPHIMURIUM; 20 h, pH 7.2).
For `C[C@H](Nc1ccnc(Nc2cccc(-c3cccnc3)c2)n1)C(=O)O`, the EC50 was greater than 9 µM (BJ; cell growth or viability, ATP luminescence; 72 h).
`CN(C)[C@@H]1C(O)=C(C(N)=O)C(=O)[C@@]2(O)C(O)=C3C(=O)c4c(O)cccc4[C@@](C)(O)[C@H]3C[C@@H]12` has an MIC of 2 µg/mL (≈ 4.5 µM) (Salmonella enterica; microbial growth; ENTERITIDIS; 20 h, pH 7.2).
With `O=c1cc(-c2ccc(O)cc2)oc2cc(O)cc(O)c12` the inhibition was 100% (Helicobacter pylori; microbial growth, broth dilution; 31.25 µg/mL).
`CN(c1ccnc(Nc2cccc(-c3cccnc3)c2)n1)C1CCCCC1` has an EC50 of greater than 8 µM (BJ; cell growth or viability, ATP luminescence; 72 h).
`CO/N=C(\C(=O)N[C@@H]1C(=O)N2C(C(=O)O)=C(CSc3nc(=O)c(=O)[nH]n3C)CS[C@H]12)c1csc(N)n1` gave an MIC of 0.125 µg/mL (≈ 0.225 µM) (Salmonella enterica; microbial growth; F98, TYPHIMURIUM; 20 h, pH 7.2).
With `O=C(Nc1cncc(-c2nc3ccccc3o2)c1)c1ccc(N2CCNCC2)c([N+](=O)[O-])c1` the EC50 was greater than 20 µM (BJ; cell growth or viability, ATP luminescence).
For `O=C(O)c1ccc(O)cc1`, the inhibition was 100% (Helicobacter pylori; microbial growth, broth dilution; 62.5 µg/mL).
With `CS(=O)(=O)c1ccc([C@@H](O)[C@@H](CF)NC(=O)C(Cl)Cl)cc1` the MIC was 8 µg/mL (≈ 22.3 µM) (Salmonella enterica; microbial growth; ENTERITIDIS; 20 h, pH 7.2).
`O=c1cc(-c2ccc(O)c(O)c2)oc2cc(O)cc(O)c12` gave an inhibition of 89.3% (Helicobacter pylori; microbial growth, broth dilution; 1.95 µg/mL).
`CONc1ccnc(Nc2cccc(-c3cccnc3)c2)n1` gave an EC50 of greater than 12 µM (BJ; cell growth or viability, ATP luminescence; 72 h).
